The results in this text go back to ChEMBL document CHEMBL1134791, “2- and 3-substituted 1,4-naphthoquinone derivatives as subversive substrates of trypanothione reductase and lipoamide dehydrogenase from Trypanosoma cruzi: synthesis and correlation between redox cycling activities and in vitro cytotoxicity” (J Med Chem, 2001).

Assay [1] deals with Trypanothione reductase (Trypanosoma cruzi) (UniProt P28593). The assay is described as follows: Rate of NADPH oxidation by TcTR in presence of 100 uM NQ was determined in comparison to intrinsic oxidase activity. The essentials: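 Quinone reductase activity of recombinant TcTR measured as NADPH oxidation at 340 nm. Buffer was 20 mM Hepes, 1 mM EDTA, 0.15 M KCl, pH 7.25, with 250 µM NADPH at 25 °C. Rate with naphthoquinone (100 µM for line 8, 25 µM for line 9) divided by intrinsic oxidase rate of enzyme plus NADPH alone. Mean of at least two measurements.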
Sequence of Trypanothione reductase (Trypanosoma cruzi) (P28593 whole entry, looked up): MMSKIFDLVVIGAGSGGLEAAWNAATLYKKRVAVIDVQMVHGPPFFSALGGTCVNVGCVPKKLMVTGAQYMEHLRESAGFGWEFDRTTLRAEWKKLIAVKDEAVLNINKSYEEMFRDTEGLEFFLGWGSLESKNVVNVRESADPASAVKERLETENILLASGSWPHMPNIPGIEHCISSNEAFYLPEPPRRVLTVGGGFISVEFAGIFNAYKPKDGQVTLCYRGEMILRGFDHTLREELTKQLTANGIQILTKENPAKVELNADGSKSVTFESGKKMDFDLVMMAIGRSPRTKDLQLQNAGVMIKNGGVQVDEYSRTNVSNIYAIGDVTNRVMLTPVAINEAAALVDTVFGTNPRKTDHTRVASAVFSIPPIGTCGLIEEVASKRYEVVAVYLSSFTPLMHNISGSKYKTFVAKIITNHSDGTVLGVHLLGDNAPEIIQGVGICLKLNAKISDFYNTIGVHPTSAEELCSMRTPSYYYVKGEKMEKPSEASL

Assay [2] concerns Leishmania donovani. The assay is described as follows: In vitro antiparasitic activity against Leishmania donovani was tested by sigmoidal regression analysis. Type of assay: functional. The method, boiled down:
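Mouse peritoneal macrophages (female CD1, starch-elicited, harvested 24 h) infected with L. donovani amastigotes (strain MHOM/ET/67/L82, hamster spleen) or T. cruzi Y-strain trypomastigotes (5:1, from MDCK overlay). Infected cells exposed to a 3-fold dilution series in quadruplicate for 5 days (L. donovani) or 3 days (T. cruzi). Giemsa-stained slides scored for % macrophages cleared of amastigotes versus untreated cultures. ED50 by sigmoidal regression.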

For assay [3], the target named is Trypanothione reductase (Trypanosoma cruzi) (UniProt P28593). The assay is described as follows: The second order rate constant of the TcTR (Trypanosoma cruzi trypanothione reductase) catalyzed […]. The essentials:
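Recombinant TcTR (0.6 U) in 20 mM Hepes, 1 mM EDTA, 0.15 M KCl, pH 7.25 at 22 °C, with 200 µM NADPH and naphthoquinone at five concentrations (0–100 µM) in 1% DMSO. NADPH oxidation at 340 nm; intrinsic oxidase rate not subtracted. Km and Vmax from nonlinear Michaelis–Menten fit; kcat and kcat/Km calculated.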

In the case of `CN(C)CCCN1CCN(CC2=C(N3CCN(CCCN(C)C)CC3)C(=O)c3ccccc3C2=O)CC1`, the x fold in assay [1] was 3.9.
`CC1=C(CCCC(=O)NCCCNCCCNC(=O)CCCC2=C(C)C(=O)c3cccc(O)c3C2=O)C(=O)c2c(O)cccc2C1=O` came in with an ED50 in assay [2] of 46.7 µM. For the same compound, in assay [3], the k cat/Km is 6.5 10e4 M-1 s-1.
For `CC1=C(CCC(=O)NCCCNCCCNC(=O)CCC2=C(C)C(=O)c3cccc(O)c3C2=O)C(=O)c2c(O)cccc2C1=O` the same measures were above 49 µM and 4.5 10e4 M-1 s-1.
Regarding `CC1=C(NCCCN2CCN(CCCN)CC2)C(=O)c2c(O)cccc2C1=O`, the x fold in assay [1] came to 6.4.
Take `CC1=C(CCCCCC(=O)NCCCNCCCNC(=O)CCCCCC2=C(C)C(=O)c3ccccc3C2=O)C(=O)c2ccccc2C1=O`: in assay [2], the ED50 turned out to be 22.8 µM. The k cat/Km in assay [3] was 2.3 10e4 M-1 s-1.
For `CC1=C(CCCCC(=O)NCCCN2CCN(CCCNC(=O)CCCCC3=C(C)C(=O)c4cccc(O)c4C3=O)CC2)C(=O)c2c(O)cccc2C1=O`, the ED50 in assay [2] was 29.6 µM.
For the compound `CC1=C(CCCCNC(=O)OC(C)(C)C)C(=O)c2ccccc2C1=O`, the ED50 in assay [2] is 16.5 µM.
`CC1=C(CCC(=O)NCCCCNCCCNC(=O)CCC2=C(C)C(=O)c3cccc(O)c3C2=O)C(=O)c2c(O)cccc2C1=O`: the ED50 in assay [2] was above 48 µM. The k cat/Km in assay [3] was 7.7 10e4 M-1 s-1.
Compound `CC1=C(CCCCCNC(=O)OC(C)(C)C)C(=O)c2c(O)cccc2C1=O` registered an ED50 in assay [2] of 33.8 µM.
The same measure, in the same setting: as for `O=C(O)CCCCCC1=C(CCCCCC(=O)O)C(=O)c2ccccc2C1=O`, the figure is above 74 µM.
In the case of `CC1=C(NCCCNCCC/N=C2/C(=O)c3ccccc3C(O)=C2C)C(=O)c2ccccc2C1=O`, the x fold in assay [1] was determined as 4.
With `CC1=C(CCCCC(=O)O)C(=O)c2ccccc2C1=O`, the ED50 in assay [2] is 39 µM.
Compound `CC1=C(CCCC(=O)O)C(=O)c2c(O)cccc2C1=O` came in with an ED50 in assay [2] above 109 µM.
Take `CN1CCN(C(=O)CCCC2=C(CCCC(=O)N3CCN(C)CC3)C(=O)c3c(O)cccc3C2=O)CC1`: the ED50 in assay [2] was above 48 µM. Moreover, the x fold in assay [1] came to 220.
In the case of `CC1=C(CCCC(=O)N2CCN(C)CC2)C(=O)c2c(O)cccc2C1=O`, the ED50 in assay [2] is 82 µM. Also, the x fold in assay [1] came out at 14.
With `CC1=C(CCCCCC(=O)NCCCN2CCN(CCCNC(=O)CCCCCC3=C(C)C(=O)c4cccc(O)c4C3=O)CC2)C(=O)c2c(O)cccc2C1=O`, the ED50 in assay [2] was 17.4 µM. Further, the k cat/Km in assay [3] was 16.8 10e4 M-1 s-1.
For `O=C(O)CCCC1=C(CCCC(=O)O)C(=O)c2c(O)cccc2C1=O`, the ED50 in assay [2] was above 87 µM.
Same read-out and setting: in the case of `CC1=C(CCCCCNC(=O)OC(C)(C)C)C(=O)c2ccccc2C1=O` it was 12.5 µM.
In the case of `CC1=C(CCCC(=O)NCCCN2CCN(CCCNC(=O)CCCC3=C(C)C(=O)c4ccccc4C3=O)CC2)C(=O)c2ccccc2C1=O`, the ED50 in assay [2] is 14.7 µM. Moreover, in assay [3], the k cat/Km is 4.2 10e4 M-1 s-1.
`CC1=C(CCCCC(=O)NCCCNCCCNC(=O)CCCCC2=C(C)C(=O)c3cccc(O)c3C2=O)C(=O)c2c(O)cccc2C1=O`: the ED50 in assay [2] was 11.1 µM. Also, the k cat/Km in assay [3] was 11.4 10e4 M-1 s-1.
In assay [2], `CC1=C(CCNC(=O)OC(C)(C)C)C(=O)c2ccccc2C1=O` returned an ED50 of 8.8 µM.
On to `CN1CCN(CCCNC(=O)CCCC2=C(CCCC(=O)NCCCN3CCN(C)CC3)C(=O)c3c(O)cccc3C2=O)CC1`, for which the ED50 in assay [2] was above 59 µM. In addition, the x fold in assay [1] came to 45.
Regarding `CC1=C(CCCCCC(=O)NCCCCNCCCNC(=O)CCCCCC2=C(C)C(=O)c3ccccc3C2=O)C(=O)c2ccccc2C1=O`, the ED50 in assay [2] stood at 5.4 µM. For the same compound, the k cat/Km in assay [3] is 4.8 10e4 M-1 s-1.
On to `CC1=C(CCCCNC(=O)OC(C)(C)C)C(=O)c2c(O)cccc2C1=O`, for which the ED50 in assay [2] was 14.2 µM.
`CC1=C(CCC(=O)N2CCN(C)CC2)C(=O)c2ccccc2C1=O` yielded an ED50 in assay [2] of 87 µM. Besides, in assay [1], the x fold was found to be 19.
In assay [2], `CC1=C(NCCCNCCCCNCCCN)C(=O)c2c(O)cccc2C1=O` returned an ED50 above 30 µM.
As to `CC1=C(CCCCCC(=O)NCCCN2CCN(CCCNC(=O)CCCCCC3=C(C)C(=O)c4ccccc4C3=O)CC2)C(=O)c2ccccc2C1=O`, the ED50 in assay [2] is 14.3 µM. Further, the k cat/Km in assay [3] is 3.3 10e4 M-1 s-1.
Regarding `CC1=C(CCCCC(=O)NCCCN2CCN(CCCNC(=O)CCCCC3=C(C)C(=O)c4ccccc4C3=O)CC2)C(=O)c2ccccc2C1=O`, the ED50 in assay [2] was 31.3 µM. Also, the k cat/Km in assay [3] is 8.4 10e4 M-1 s-1.
For `CC1=C(CCCCC(=O)NCCCCNCCCNC(=O)CCCCC2=C(C)C(=O)c3ccccc3C2=O)C(=O)c2ccccc2C1=O`, the ED50 in assay [2] was 11.9 µM. The k cat/Km in assay [3] was 5.8 10e4 M-1 s-1.
With `CC1=C(CCCCCC(=O)NCCCCNCCCNC(=O)CCCCCC2=C(C)C(=O)c3cccc(O)c3C2=O)C(=O)c2c(O)cccc2C1=O`, the ED50 in assay [2] stood at 34.8 µM. Further, in assay [3], the k cat/Km is 13.3 10e4 M-1 s-1.
`CC1=C(CCCCCC(=O)O)C(=O)c2ccccc2C1=O` displayed an ED50 in assay [2] of 18 µM.
On to `CC1=C(CCCC(=O)NCCCN2CCN(C)CC2)C(=O)c2c(O)cccc2C1=O`, for which, in assay [2], the ED50 came to 66 µM. Moreover, the x fold in assay [1] stood at 40.
Regarding `CC1=C(CCCCCC(=O)O)C(=O)c2c(O)cccc2C1=O`, the ED50 in assay [2] worked out at 28 µM.
With `CC1=C(CCCC(=O)NCCCCNCCCNC(=O)CCCC2=C(C)C(=O)c3cccc(O)c3C2=O)C(=O)c2c(O)cccc2C1=O`, the ED50 in assay [2] is above 46 µM. In assay [3], the k cat/Km is 3.6 10e4 M-1 s-1.
In turn, `CN1CCN(CCCNC(=O)CCC2=C(CCC(=O)NCCCN3CCN(C)CC3)C(=O)c3c(O)cccc3C2=O)CC1` showed an ED50 in assay [2] above 50 µM.
With `CC1=C(CCCCC(=O)NCCCNCCCNC(=O)CCCCC2=C(C)C(=O)c3ccccc3C2=O)C(=O)c2ccccc2C1=O`, the ED50 in assay [2] is above 45 µM. Further, the k cat/Km in assay [3] was 0.8 10e4 M-1 s-1.
Compound `CC1=C(CCC(=O)NCCCN2CCN(CCCNC(=O)CCC3=C(C)C(=O)c4cccc(O)c4C3=O)CC2)C(=O)c2c(O)cccc2C1=O` had an ED50 in assay [2] above 44 µM. Moreover, the k cat/Km in assay [3] is 5.1 10e4 M-1 s-1.
In the case of `CC1=C(NCCCNCCCN)C(=O)c2c(O)cccc2C1=O`, the ED50 in assay [2] was above 30 µM. Besides, the x fold in assay [1] worked out at 2.
In the case of `CN1CCN(C(=O)CCC2=C(CCC(=O)N3CCN(C)CC3)C(=O)c3c(O)cccc3C2=O)CC1`, in assay [2], the ED50 is above 62 µM.
The compound `O=C(O)CCC1=C(CCC(=O)O)C(=O)c2c(O)cccc2C1=O` showed an ED50 in assay [2] above 93 µM.
On to `CC1=C(CCCC(=O)N2CCN(C)CC2)C(=O)c2ccccc2C1=O`, for which, in assay [2], the ED50 worked out at 32 µM.
`CC1=C(CCC(=O)N2CCN(C)CC2)C(=O)c2c(O)cccc2C1=O` yielded an ED50 in assay [2] above 88 µM. For the same compound, in assay [1], the x fold was 38.
`CC1=C(CCCC(=O)NCCCNCCCNC(=O)CCCC2=C(C)C(=O)c3ccccc3C2=O)C(=O)c2ccccc2C1=O`: the ED50 in assay [2] was above 49 µM. The k cat/Km in assay [3] was 1.6 10e4 M-1 s-1.
For `CC1=C(CCCC(=O)NCCCCNCCCNC(=O)CCCC2=C(C)C(=O)c3ccccc3C2=O)C(=O)c2ccccc2C1=O`, the ED50 in assay [2] is above 48 µM. For the same compound, the k cat/Km in assay [3] is 2.3 10e4 M-1 s-1.
For `CC1=C(CCCC(=O)NCCCN2CCN(C)CC2)C(=O)c2ccccc2C1=O`, in assay [2], the ED50 is above 76 µM. In assay [1], the x fold amounted to 11.
Consider `CN1CCN(CCCNC(=O)CCCCC2=C(CCCCC(=O)NCCCN3CCN(C)CC3)C(=O)c3c(O)cccc3C2=O)CC1`, for which the ED50 in assay [2] is 38.2 µM.
With `CC1=C(CCCC(=O)NCCCN2CCN(CCCNC(=O)CCCC3=C(C)C(=O)c4cccc(O)c4C3=O)CC2)C(=O)c2c(O)cccc2C1=O`, the ED50 in assay [2] is 38.5 µM. Also, the k cat/Km in assay [3] was 3.5 10e4 M-1 s-1.
For `CC1=C(CCC(=O)NCCCCNCCCNC(=O)CCC2=C(C)C(=O)c3ccccc3C2=O)C(=O)c2ccccc2C1=O` the same measures were above 50 µM and 5.1 10e4 M-1 s-1.
Take `CC1=C(CCCCCC(=O)NCCCNCCCNC(=O)CCCCCC2=C(C)C(=O)c3cccc(O)c3C2=O)C(=O)c2c(O)cccc2C1=O`: in assay [2], the ED50 worked out at 10.3 µM. The k cat/Km in assay [3] was 14.5 10e4 M-1 s-1.
The compound `CC1=C(NCCCCN)C(=O)c2ccccc2C1=O` displayed an ED50 in assay [2] above 12.5 µM.
In the case of `CC1=C(O)c2ccccc2C(=O)/C1=N\CCCN1CCN(C)CC1`, the x fold in assay [1] was 2.
The compound `CC1=C(CCCCC(=O)NCCCCNCCCNC(=O)CCCCC2=C(C)C(=O)c3cccc(O)c3C2=O)C(=O)c2c(O)cccc2C1=O` came in with an ED50 in assay [2] of 7.8 µM. The k cat/Km in assay [3] was 13 10e4 M-1 s-1.
The compound `CC1=C(CCC(=O)NCCCNCCCNC(=O)CCC2=C(C)C(=O)c3ccccc3C2=O)C(=O)c2ccccc2C1=O` displayed an ED50 in assay [2] above 51 µM. Also, the k cat/Km in assay [3] is 2.3 10e4 M-1 s-1.
`O=C(O)CCCCC1=C(CCCCC(=O)O)C(=O)c2c(O)cccc2C1=O`: the ED50 in assay [2] is above 80 µM.
In the case of `CC1=C(CCNC(=O)OC(C)(C)C)C(=O)c2c(O)cccc2C1=O`, in assay [2], the ED50 is 11.8 µM.
In the case of `CC1=C(CCCCC(=O)O)C(=O)c2c(O)cccc2C1=O`, in assay [2], the ED50 turned out to be 56 µM.
